Experimental data published in ChEMBL document CHEMBL3774342, “Indole Based Weapons to Fight Antibiotic Resistance: A Structure-Activity Relationship Study” (J Med Chem, 2016).
Values after ≈ are worked out from the molar mass of the structure shown.

Assays:
[1] = target: T1, Quinolone resistance protein NorA (Staphylococcus aureus, UniProt P0A0J7); assay: Inhibition of NorA efflux pump in Staphylococcus aureus 1199B assessed as reduction in EtBr efflux incubated for 20 mins measured for 5 mins by real-time fluorometric analysis
T1 sequence (P0A0J7 whole entry): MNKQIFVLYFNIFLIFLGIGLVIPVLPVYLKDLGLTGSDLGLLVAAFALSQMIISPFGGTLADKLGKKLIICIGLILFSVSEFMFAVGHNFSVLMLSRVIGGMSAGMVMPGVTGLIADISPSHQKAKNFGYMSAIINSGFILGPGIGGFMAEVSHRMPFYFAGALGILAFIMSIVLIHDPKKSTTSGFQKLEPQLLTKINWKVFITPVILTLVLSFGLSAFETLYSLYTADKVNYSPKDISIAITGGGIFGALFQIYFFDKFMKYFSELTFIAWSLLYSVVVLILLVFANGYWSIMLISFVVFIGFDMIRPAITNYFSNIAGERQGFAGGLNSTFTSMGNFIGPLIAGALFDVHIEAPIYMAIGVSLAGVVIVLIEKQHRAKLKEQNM
How it was run: (§1)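 SA-1199B (norA-overexpressing) grown overnight in cation-supplemented Mueller-Hinton broth, diluted 25-fold and grown at 35 °C to OD600 0.7–0.8. Loaded with EtBr 25 µM plus CCCP 100 µM (final), then resuspended in fresh broth. Fluorescence read at ex 485/em 645 nm for 5 min, ± compound. Efflux inhibition in % relative to untreated cells; screened at 50 µM. IC50 from concentration series; triplicate, two technical replicates each.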

[2] = target: T2, Quinolone resistance protein NorA (Staphylococcus aureus) (UniProt P0A0J7); assay: Inhibition of NorA efflux pump in Staphylococcus aureus 1199B assessed as reduction in EtBr efflux at 50 uM incubated for 20 mins measured for 5 mins by real-time fluorometric analysis; how it was run: as §1
T2 sequence (whole entry): T1 sequence (P0A0J7 whole entry)

Staphylococcus aureus = assay: Antimicrobial activity against Staphylococcus aureus 1199B by microdilution method; assay type: functional
How it was run: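 MIC by broth microdilution following CLSI guidelines against S. aureus SA-1199B, a strain that overexpresses norA. Run on compounds giving at least 80% EtBr efflux inhibition and on selected weaker ones.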

Liver microsome [3] = assay: Drug level in human liver microsomes treated with Ethyl 1-(2-Methoxybenzyl)-2-methyl-5-(3-(piperidin-1-yl)-propoxy)-1H-indole-3-carboxylate at 10 uM preincubated for 5 mins followed by NADPH addition measured after 30 mins by HPLC-MS/MS analysis; assay type: ADME; conditions: 0.5 h
How it was run: (§2)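 Human liver microsomes at 0.5 mg protein/ml in 100 mM potassium phosphate pH 7.4. Substrate at 10 µM final, pre-incubated 5 min at 37 °C with shaking, then started with 1 mM NADPH. Quenched at 0 and 30 min with cold acetonitrile containing labetalol internal standard. Spun 12000 g, 5 min, 4 °C; supernatant analysed by UHPLC C18 HPLC-MS/MS.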

Liver microsome [4] = assay: Drug level in human liver microsomes treated with Ethyl 1-benzyl-2-methyl-5-(3-(piperidin-1-yl)propoxy)-1H-indole-3-carboxylate at 10 uM preincubated for 5 mins followed by NADPH addition measured after 30 mins by HPLC-MS/MS analysis; assay type: ADME; conditions: 0.5 h; how it was run: as §2
Liver microsome [5] = assay: Drug level in human liver microsomes treated with Ethyl 5-(3-Aminopropoxy)-1-benzyl-2-methyl-(1H)-indole-3-carboxylate at 10 uM preincubated for 5 mins followed by NADPH addition measured after 30 mins by HPLC-MS/MS analysis; assay type: ADME; conditions: 0.5 h; how it was run: as §2
[6] = target: T2, Quinolone resistance protein NorA (Staphylococcus aureus); assay: Inhibition of NorA efflux pump in Staphylococcus aureus assessed as potentiation of ciprofloxacin-mediated antibacterial activity at 1.5 ug/ml relative to control
Liver microsome [7] = assay: Drug level in human liver microsomes treated with Ethyl 1-Benzyl-2-methyl-5-(2-(piperazin-1-yl)ethoxy)-1H-indole-3-carboxylate at 10 uM preincubated for 5 mins followed by NADPH addition measured after 30 mins by HPLC-MS/MS analysis; assay type: ADME; conditions: 0.5 h; how it was run: as §2
[8] = Metabolic stability in human liver microsomes assessed as compound remaining after at 10 uM preincubated for 5 mins followed by NADPH addition measured after 30 mins by HPLC-MS/MS analysis; assay type: ADME; conditions: read-out: Stability; how it was run: as §2
[9] = Solubility of the compound in D2O solution at 25 degC by 1H NMR analysis; assay type: physicochemical
How it was run: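 1H NMR in D2O at 25 °C with TSP internal standard, following a literature procedure.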

Liver microsome [10] = assay: Drug level in human liver microsomes treated with Ethyl 1-Benzyl-2-methyl-5-(3-(piperazin1-yl)propoxy)-(1H)-indole-3-carboxylate at 10 uM preincubated for 5 mins followed by NADPH addition measured after 30 mins by HPLC-MS/MS analysis; assay type: ADME; conditions: 0.5 h; how it was run: as §2

Compound | IC50 [1] | inhibition [2] | MIC (Staphylococcus aureus) | also measured
CCOC(=O)c1c(C)n(Cc2ccccc2)c2ccc(OCCN3CCOCC3)cc12 | 16.8 µM | 90.9% | > 100 µg/mL | 
CCOC(=O)Cc1c(C)n(Cc2ccccc2)c2ccc(OCCCN3CCCCCC3)cc12 | 6.1 µM | 98.4% | 100 µg/mL (≈ 216 µM) | 
CCOC(=O)c1c(C)[nH]c2ccc(OCCCN3CCCCC3)cc12 |  | 34.2% |  | Drug metabolism (Liver microsome [3]): metabolite_detected; Drug metabolism (Liver microsome [4]): metabolite_detected
CCOC(=O)c1c(C)[nH]c2ccc(OCCCN)cc12 |  |  |  | Drug metabolism (Liver microsome [5]): metabolite_detected
CCOC(=O)c1c(C)n(Cc2ccccc2)c2ccc(OCCCN3CCC(F)(F)CC3)cc12 |  | 25.9% |  | 
CCOC(=O)c1c(C)n(Cc2ccccc2)c2ccc(OCC(N)CO)cc12 (configuration not stated) | 10.4 µM | 100% | > 100 µg/mL | 
CCOC(=O)c1c(C)n(Cc2ccccc2)c2ccc(OCC(O)CN3CCCCCC3)cc12 (configuration not stated) | 6.8 µM | 92.8% | 100 µg/mL (≈ 215 µM) | 
CCOC(=O)c1c(C)n(Cc2ccccc2)c2ccc(OCCN3CCN(C)CC3)cc12 | 10.1 µM | 99.7% | > 100 µg/mL | 
CCOC(=O)c1c(C)n(Cc2ccccc2F)c2ccc(OCCCN3CCCCC3)cc12 | 4.8 µM | 89% | > 100 µg/mL | 
O=[N+]([O-])c1ccc2[nH]c(-c3ccccc3)cc2c1 |  |  |  | fold change (FC) [6]: 4
Cc1c(C(=O)O)c2cc(OCCCN)ccc2n1Cc1ccccc1 |  |  |  | Drug metabolism (Liver microsome [5]): metabolite_detected
CCOC(=O)c1c(C)n(Cc2ccccc2)c2ccc(OCCCN3CCN(C)CC3)cc12 | 11.9 µM | 100% | > 100 µg/mL | 
Cc1c(C(=O)O)c2cc(OCCN3CCNCC3)ccc2n1Cc1ccccc1 |  |  |  | Drug metabolism (Liver microsome [7]): metabolite_detected
CCOC(=O)c1c(C)n(Cc2ccccc2)c2ccc(OCCCCN)cc12 | 6.7 µM | 93.7% | 100 µg/mL (≈ 263 µM) | 
CCOC(=O)c1c(C)n(Cc2ccccc2)c2ccc(OCCCN3CCOCC3)cc12 | 10.6 µM | 98.6% | > 100 µg/mL | 
CCOC(=O)c1c(C)n(Cc2ccccc2)c2ccc(OCCN(C)C)cc12 | 22.5 µM | 98.2% | > 100 µg/mL | 
CCOC(=O)c1c(C)n(Cc2ccccc2)c2ccc([N+](=O)[O-])cc12 |  | 9.1% |  | 
CCOC(=O)c1c(C)n(Cc2cccc(C)c2)c2ccc(OCCCN3CCCCC3)cc12 | 6.1 µM | 70.9% | 50 µg/mL (≈ 111 µM) | 
CCOC(=O)c1c(C)n(Cc2ccccc2[N+](=O)[O-])c2ccc(OCCCN3CCCCC3)cc12 | 6.3 µM | 91.8% | > 100 µg/mL | remaining at 0.5 h, 10 µM [8]: 89%; solubility [9]: 14 µM (≈ 6.71 µg/mL)
CCOC(=O)c1c(C)n(Cc2cccc(C(F)(F)F)c2)c2ccc(OCCCN3CCCCC3)cc12 | 14.2 µM | 12.9% | > 100 µg/mL | 
CCOC(=O)c1c(C)n(Cc2ccccc2)c2ccc(OCCCCN3CCNCC3)cc12 |  | 71.9% | > 100 µg/mL | 
CCOC(=O)c1c(C)n(CCc2ccccc2)c2ccc(OCCCN3CCCCC3)cc12 | 13.7 µM | 99.3% | > 100 µg/mL | 
Cc1c(C(=O)O)c2cc(OCCCN3CCCCC3)ccc2n1Cc1ccccc1 |  | 0% |  | Drug metabolism (Liver microsome [4]): metabolite_detected
CCOC(=O)c1c(C)n(Cc2ccccc2)c2ccc(OCCN3CCCCC3)cc12 | 11.6 µM | 100% | > 100 µg/mL | 
CCOC(=O)c1c(C)n(Cc2ccc(C(F)(F)F)cc2)c2ccc(OCCCN3CCCCC3)cc12 | 14.1 µM | 77.7% | > 100 µg/mL | 

Compound | IC50 [1] | inhibition [2] | MIC (Staphylococcus aureus) | also measured
CCOC(=O)c1c(C)n(Cc2ccccc2)c2ccc(OCC(O)CN)cc12 (configuration not stated) | 17.1 µM | 100% | > 100 µg/mL | 
CCOC(=O)c1c(C)n(Cc2ccc(F)cc2)c2ccc(OCCCN3CCCCC3)cc12 | 8.7 µM | 91.1% | > 100 µg/mL | 
CCOC(=O)c1c(C)n(Cc2ccccc2)c2ccc(OCC(O)CN3CCCCC3)cc12 (configuration not stated) | 5.8 µM | 99.3% | > 100 µg/mL | 
CCOC(=O)c1c(C)n(Cc2ccccc2)c2ccc(OCCN)cc12 |  | 67.7% |  | 
Cc1c(C(=O)O)c2cc(OCCCN3CCNCC3)ccc2n1Cc1ccccc1 |  |  |  | Drug metabolism (Liver microsome [10]): metabolite_detected
CCOC(=O)c1c(C)n(Cc2ccc(OC)cc2)c2ccc(OCCCN3CCCCC3)cc12 | 7.1 µM | 77.7% | > 100 µg/mL | 
CCOC(=O)c1c(C)n(Cc2ccccc2)c2ccc(O)cc12 |  | 1% | > 100 µg/mL | 
CCOC(=O)c1c(C)n(Cc2ccccc2)c2ccc(C(F)(F)F)cc12 |  | 36.6% |  | 
Cc1cc2cc(OCCCN3CCCCC3)ccc2n1Cc1ccccc1 | 6.6 µM | 95.6% | 0.63 µg/mL (≈ 1.74 µM) | remaining at 0.5 h, 10 µM [8]: 100%; solubility [9]: 70 µM (≈ 25.4 µg/mL)
CCOC(=O)c1c(C)n(Cc2ccccc2)c2ccc(OCC(O)CN3CCOCC3)cc12 (configuration not stated) | 17 µM | 99% | > 100 µg/mL | 
CCOC(=O)c1c(C)n(Cc2ccc(C)cc2)c2ccc(OCCCN3CCCCC3)cc12 | 6.7 µM | 58.3% | 25 µg/mL (≈ 55.7 µM) | 
CCOC(=O)c1c(C)n(Cc2ccccc2)c2ccc(OC(C)=O)cc12 |  | 20.4% |  | 
CCOC(=O)c1c(C)n(Cc2cccc([N+](=O)[O-])c2)c2ccc(OCCCN3CCCCC3)cc12 | 4.4 µM | 85.1% | > 100 µg/mL | 
CCOC(=O)c1c(C)n(Cc2ccc([N+](=O)[O-])cc2)c2ccc(OCCCN3CCCCC3)cc12 | 6.5 µM | 89.9% | > 100 µg/mL | 
CCOC(=O)c1c(C)n(Cc2ccccc2)c2ccc(OCC(CF)N3CCCCC3)cc12 (configuration not stated) |  | 38.5% | > 100 µg/mL | 
CCOC(=O)c1c(C)n(Cc2ccccc2O)c2ccc(OCCCN3CCCCC3)cc12 |  |  |  | Drug metabolism (Liver microsome [3]): metabolite_detected
CCOC(=O)c1c(C)[nH]c2ccc(OCCCN3CCNCC3)cc12 |  |  |  | Drug metabolism (Liver microsome [10]): metabolite_detected
CCOC(=O)c1c(C)n(Cc2ccccc2)c2ccc(OCCc3ccccc3)cc12 |  | 4.7% | > 100 µg/mL | 
CCOC(=O)c1c(C)[nH]c2ccc(OCCN3CCNCC3)cc12 |  |  |  | Drug metabolism (Liver microsome [7]): metabolite_detected
CCOC(=O)c1c(C)n(Cc2cccc(F)c2)c2ccc(OCCCN3CCCCC3)cc12 | 6.1 µM | 89.7% | > 100 µg/mL | 
CCOC(=O)c1c(C)n(Cc2ccccc2)c2ccc(OCCCN3CCCCCC3)cc12 |  | 77.4% | > 100 µg/mL | 
CCOC(=O)c1c(C)n(Cc2ccccc2C)c2ccc(OCCCN3CCCCC3)cc12 | 4.8 µM | 54% | 25 µg/mL (≈ 55.7 µM) | 
CCOC(=O)c1c(C)n(Cc2cccc(OC)c2)c2ccc(OCCCN3CCCCC3)cc12 | 7.3 µM | 77.1% | > 100 µg/mL | 
CCOC(=O)c1c(C)n(Cc2ccccc2)c2ccc(OCCCNCc3ccccc3)cc12 |  | 45.4% |  | 
